Active and inactive are the calls of the source. No cut-off for these calls is given here.
Key:
K562 [1] = experiment: Induction of apoptosis in human K562 cells assessed as late apoptotic cells at 2.5 uM after 48 hrs by Annexin V-FITC/propidium iodide staining based flow cytometry (reference value: 0.3%); format: functional
K562 [2] = experiment: Induction of apoptosis in human K562 cells assessed as DNA nick generation after 48 hrs by DAPI staining based fluorescence microscopic method
[3] = target: MMP-2/MMP-9 (Homo sapiens) (UniProt P08253+P14780); experiment: Selectivity ratio of IC50 for recombinant human MMP9 (Phe107 to Pro449 residues) expressed in Escherichia coli to IC50 for recombinant human MMP2 (Tyr110 to Asp452 residues)
K562 [4] = experiment: Cytotoxicity against human K562 cells assessed as reduction in cell viability after 48 hrs by MTT assay; format: functional, cell-based; settings: K562, 48 h
How it was run: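 A549, MDA-MB-231, K562, U937 and PBMC (PBMC from healthy donors) seeded at 1×10^3 cells/well and left 24 h, then exposed to compounds for 48 h at 37 °C, 5% CO2. Adherent lines were grown in DMEM, the others in RPMI-1640 with 10% heat-inactivated FBS. MTT read-out; viability expressed as % of untreated control. IC50 taken as the concentration giving 50% viability loss.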

Ratio IC50 [3]: 1.42
SMILES: CCCCCNC(=O)CC[C@H](NS(=O)(=O)c1ccc([N+](=O)[O-])cc1)C(=O)O
Activity (K562 [1]): 11.6%
Activity (K562 [2]): Active
IC50 (K562 [4]): 17.9 µM

From ChEMBL document CHEMBL4130487, “A pentanoic acid derivative targeting matrix metalloproteinase-2 (MMP-2) induces apoptosis in a chronic myeloid leukemia cell line” (Eur J Med Chem, 2017)
